Consider 18 compounds from ChEMBL document CHEMBL2046306, “Synthesis of 6-substituted 9-methoxy-11H-indeno[1,2-c]quinoline-11-one derivatives as potential anticancer agents” (Bioorg Med Chem, 2012).

The subject of assay [1] is SF-268. The assay is described as follows: Antiproliferative activity against human SF268 cells assessed as growth at 100 uM after 48 hrs by alamar blue assay. The class given is functional. Particulars: SF-268, 48 h, read-out: Activity. In short, it runs like this:
(§1)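 Single-dose prescreen in a three-line NCI panel (NCI-H460, MCF7, SF-268). Cells were inoculated and preincubated on microtiter plates, then exposed to test agent at 100 μM for 48 h. Alamar blue end-point. Growth is expressed as percent of untreated control cells.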

The subject of assay [2] is NCI-H460. Nature of the assay: Antiproliferative activity against human NCI-H460 cells assessed as growth at 100 uM after 48 hrs by alamar blue assay. Particulars: NCI-H460, 48 h, read-out: Activity. The class given is functional. In short, it runs like this:
as §1
For orientation: The colour change of resazurin is a common sign of viable cells or microbes.

For assay [3], the system named is MCF7. The assay is described as follows: Antiproliferative activity against human MCF7 cells assessed as growth at 100 uM after 48 hrs by alamar blue assay. Particulars: MCF7, 48 h, read-out: Activity. The assay is classed as functional. Put shortly:
as §1

Assay [4] has as its system IGROV-1. Nature of the assay: Growth inhibition of human IGROV1 cells after 48 hrs by sulforhodamine B assay. The class given is functional. Particulars: IGROV-1, 48 h. In short, it runs like this:
(§2)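 NCI 60-line screen. Cells grown in RPMI 1640 with 5% FBS and 2 mM L-glutamine, seeded at 5000–40,000 cells/well, preincubated 24 h at 37 °C. Five 10-fold dilutions added, highest well concentration 10E-4 M. Incubated 48 h in 5% CO₂ at 100% humidity. Sulforhodamine B read-out by optical density; GI50 taken from dose-response curves versus control.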

For assay [5], the system named is CCRF-CEM. The assay is described as follows: Growth inhibition of human CCRF-CEM cells after 48 hrs by sulforhodamine B assay. The class given is functional. Put shortly:
as §2

Assay [6] concerns A549. Nature of the assay: Growth inhibition of human A549 cells after 48 hrs by sulforhodamine B assay. The assay is classed as functional, cell-based. The following applies: A549, 48 h. In short, it runs like this:
as §2
A general note: In SRB staining, fixed cells bind dye roughly in proportion to their protein.

Assay [7] in a line: Growth inhibition of human Hs 578T cells after 48 hrs by sulforhodamine B assay. The class given is functional. Put shortly: as §2
Assay [8] has as its system U-251. Nature of the assay: Growth inhibition of human U251 cells after 48 hrs by sulforhodamine B assay. The class given is functional. Particulars: U-251, 48 h. Put shortly: (§3)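 NCI 60-line screen. Cells grown in RPMI 1640 with 5% FBS and 2 mM L-glutamine, seeded at 5000-40,000 cells/well and preincubated 24 h at 37 °C. Compounds added at five 10-fold dilutions, highest well concentration 10E-4 M. Exposure 48 h in 5% CO2 at 100% humidity. Endpoint is sulforhodamine B with optical density read-out. GI50 is the concentration giving 50% growth inhibition versus control.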

Assay [9] has as its system DU-145. Nature of the assay: Growth inhibition of human DU145 cells after 48 hrs by sulforhodamine B assay. The assay is classed as functional. The following applies: DU-145, 48 h. Put shortly: as §2
Assay [10] has as its system RXF 393. Nature of the assay: Growth inhibition of human RXF393 cells after 48 hrs by sulforhodamine B assay. The following applies: RXF 393, 48 h. The assay is classed as functional. In short, it runs like this: as §3
Assay [11] deals with SR. The assay is described as follows: Growth inhibition of human SR cells after 48 hrs by sulforhodamine B assay. The class given is functional. Put shortly: as §3
Assay [12] relates to HCT-116. Nature of the assay: Growth inhibition of human HCT116 cells after 48 hrs by sulforhodamine B assay. The assay is classed as functional. Particulars: HCT-116, 48 h. In short, it runs like this:
as §2

In assay [13] the test system is SK-MEL-5. The assay is described as follows: Growth inhibition of human SK-MEL-5 cells after 48 hrs by sulforhodamine B assay. The assay is classed as functional. The following applies: SK-MEL-5, 48 h. Put shortly: as §3
For assay [14], the system named is NCI-H460. The assay is described as follows: Growth inhibition of human NCI-H460 cells after 48 hrs by sulforhodamine B assay. The assay is classed as functional. Particulars: NCI-H460, 48 h. In short, it runs like this:
as §2

The structures appear in SMILES notation.

With `COc1ccc2c(c1)C(=O)c1c-2c(Nc2ccc(OC)c(OC)c2)nc2ccccc12`, the growth at 100 µM in assay [1] turned out to be 41%; in [2], 68%; in assay [3], 90%.
As for `COc1ccc(Nc2nc3ccccc3c3c2-c2ccc(OC)cc2C3=O)cc1`, the growth at 100 µM in [1] is 65%; in assay [2], 69%; in assay [3] it was 74%.
Turning to `CO/N=C1/c2cc(OC)ccc2-c2c(Nc3ccc(/C(C)=N/OC)cc3)nc3ccccc3c21`, the growth at 100 µM in assay [1] came to 108%; in assay [2], 112%; in assay [3], 89%.
Take `COc1ccc2c(c1)C(=O)c1c-2c(Nc2ccc(Cl)cc2)nc2ccccc12`: the GI50 in [4], in assay [5], in assay [6], in assay [7], in [8] and in assay [9] was 15.1 µM throughout. For the same compound, the GI50 in assay [10], in [11], in [12] and in assay [13] was 15.1 µM in each case. For the same compound, the growth at 100 µM was 42% in assay [1], 10% in assay [2] and 96% in assay [3].
Take `COc1ccc2c(c1)/C(=N\OC(C)=O)c1c-2c(Nc2ccc(/C(C)=N/OC(C)=O)cc2)nc2ccccc12`: the GI50 in assay [4], in [5], in assay [6], in assay [7], in assay [8] and in [9] was 52.5 µM each time. Further, the GI50 in [10], in [11], in [12] and in [13] was 52.5 µM each time. The growth at 100 µM in [1] was 36%; in assay [2], 37%; in assay [3] it was 24%.
On to `COc1ccc2c(c1)C(=O)c1c-2c(NCCN(C)C)nc2ccccc12`, for which the GI50 in [4], in assay [5], in assay [6], in assay [7], in assay [8] and in [9] was 3.47 µM each time. Further, the GI50 in assay [10], in [11], in [12] and in assay [13] was 3.47 µM throughout. The growth at 100 µM in [1] stood at 6%; in assay [2], 0%; in [3] it was 0%.
Turning to `COc1ccc2c(c1)C(=O)c1c-2c(Nc2ccc(F)c(F)c2)nc2ccccc12`, the growth at 100 µM in [1] turned out to be 69%; in assay [2], 96%; in [3], 106%.
Regarding `CO/N=C1/c2cc(OC)ccc2-c2c(Nc3cccc(/C(C)=N/OC)c3)nc3ccccc3c21`, the growth at 100 µM in assay [1] came to 92%; in assay [2], 82%; in [3], 80%.
With `COc1ccc2c(c1)/C(=N\O)c1c-2c(Nc2ccc(/C(C)=N/O)cc2)nc2ccccc12`, the GI50 (as a rule, the concentration giving 50% growth inhibition) was 15.1 µM in assay [4]; 29.5 µM in assay [14]; 4.17 µM in assay [5]; 1.45 µM in assay [6]; 7.08 µM in assay [7]; 2.29 µM in assay [8]. Further, the GI50 in assay [9] is 2.04 µM; in assay [10], under 0.01 µM; in assay [11], 1.48 µM; in assay [12], 1.48 µM; in assay [13], 3.8 µM. The growth at 100 µM is 2% in assay [1], 0% in assay [2] and 1% in assay [3].
Regarding `COc1ccc2c(c1)C(=O)c1c-2c(Nc2cccc(C(C)=O)c2)nc2ccccc12`, the GI50 in assay [4] amounted to 3.63 µM; in assay [14], 23.5 µM; in [5], 12.9 µM; in [6] it was 17.7 µM; in assay [7], 3.16 µM; in assay [8], 3.09 µM. Besides, the GI50 is 11.8 µM in assay [9]; 9.77 µM in assay [10]; 21.4 µM in assay [11]; 2.63 µM in assay [12]; 5.25 µM in assay [13]. In addition, the figures for the growth at 100 µM in assay [1], in assay [2] and in assay [3] were 7%, 0% and 17%, respectively.
With `COc1ccc2c(c1)C(=O)c1c-2c(Nc2ccc(C(C)=O)cc2)nc2ccccc12`, the GI50 in [4], in [5], in [6], in [7], in assay [8] and in assay [9] was 39.8 µM in each case. The GI50 in assay [10], in assay [11], in [12] and in [13] was 39.8 µM throughout. In addition, the growth at 100 µM in [1] is 11%; in assay [2] it was 18%; in [3] it was 61%.
Consider `COc1ccc2c(c1)/C(=N\OCCCN)c1c-2c(N2CCNCC2)nc2ccccc12`, for which the IC50 (commonly the midpoint of a concentration-inhibition curve) in assay [6] was 0.64 µM.
For the compound `COc1ccc(Nc2nc3ccccc3c3c2-c2ccc(OC)cc2C3=O)c(OC)c1`, the values for the growth at 100 µM in assay [1], in assay [2] and in assay [3] were 107%, 110% and 103%, respectively.
Regarding `COc1ccc2c(c1)/C(=N\OC(C)=O)c1c-2c(Nc2cccc(/C(C)=N/OC(C)=O)c2)nc2ccccc12`, the GI50 in assay [4], in assay [5], in assay [6], in assay [7], in assay [8] and in assay [9] was 53.7 µM throughout. The GI50 in [10], in assay [11], in assay [12] and in assay [13] was 53.7 µM each time. The results for the growth at 100 µM in assay [1], in [2] and in assay [3] were 43%, 96% and 32%, respectively.
On to `COc1ccc2c(c1)C(=O)c1c-2c(Nc2ccc(F)cc2F)nc2ccccc12`, for which the figures for the growth at 100 µM in [1], in [2] and in assay [3] were 68%, 96% and 99%, respectively.
As for `CN(C)CCCOc1ccc(-c2nc3ccc(OCCCN(C)C)cc3c3c2-c2ccc(OCCCN(C)C)cc2C3=O)cc1`, in assay [6], half-maximal inhibition (IC50) required 0.68 µM.
As to `COc1ccc2c(c1)/C(=N\O)c1c-2c(Nc2cccc(/C(C)=N/O)c2)nc2ccccc12`, the GI50 in assay [4], in assay [5], in assay [6], in [7], in assay [8] and in [9] was 28.2 µM in each case. In addition, the GI50 in [10], in [11], in assay [12] and in assay [13] was 28.2 µM each time. Besides, the growth at 100 µM was found to be 66% in assay [1], 11% in assay [2] and 84% in assay [3].
For the compound `COc1cccc(Nc2nc3ccccc3c3c2-c2ccc(OC)cc2C3=O)c1`, the growth at 100 µM in [1] worked out at 87%; in [2], 83%; in [3] it was 79%.
